Test results from ChEMBL document CHEMBL3217641, “Structure-function study of gemini derivatives with two different side chains at C-20, Gemini-0072 and Gemini-0097” (Medchemcomm, 2011).

Key:
[1] = target: T1, Vitamin D3 receptor A (Danio rerio) (UniProt Q9PTN2); experiment: Agonist activity at zebrafish gal4-VDR LBD expressed in human MCF7 cells by luciferase reporter gene based transactivation assay relative to parental gemini; type: cell-based; details: tested as the 2H-labelled form
T1 sequence (whole entry): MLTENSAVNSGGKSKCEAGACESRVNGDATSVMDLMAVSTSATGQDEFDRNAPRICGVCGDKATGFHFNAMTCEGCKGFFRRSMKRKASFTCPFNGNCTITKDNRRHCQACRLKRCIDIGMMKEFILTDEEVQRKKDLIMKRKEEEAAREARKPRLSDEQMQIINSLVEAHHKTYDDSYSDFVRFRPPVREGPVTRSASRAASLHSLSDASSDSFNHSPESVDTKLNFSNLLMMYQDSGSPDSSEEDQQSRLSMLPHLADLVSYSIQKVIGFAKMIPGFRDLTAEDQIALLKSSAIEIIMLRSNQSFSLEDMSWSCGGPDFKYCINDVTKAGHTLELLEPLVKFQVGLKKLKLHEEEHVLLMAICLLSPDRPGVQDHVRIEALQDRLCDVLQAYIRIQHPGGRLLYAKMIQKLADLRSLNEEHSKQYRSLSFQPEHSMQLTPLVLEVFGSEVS
Method in brief: (§1)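 Transient transfection of MCF-7 cells (10^5/well, grown overnight in phenol red-free DMEM with 10% charcoal-treated FBS, gentamicin, insulin) with Gal4DBD-zVDR(156–453), ptk-LUC reporter, β-galactosidase control and carrier plasmid via jetPEI. After 10 h, ligands at 0.1, 1, 10, 100 nM versus DMSO solvent for 24 h. Luciferase normalized to β-galactosidase; triplicates, mean and S.D.; EC50 derived.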

[2] = target: T1, Vitamin D3 receptor A (Danio rerio); experiment: Agonist activity at zebrafish gal4-VDR LBD expressed in human MCF7 cells by luciferase reporter gene based transactivation assay relative to 1alpha,25(OH)2D3; type: cell-based; details: tested as the 2H-labelled form; method in brief: as §1
[3] = Antiproliferative activity against ER negative human MCF10DCIS.com cells after 3 days by [3H]thymidine uptake assay relative to 1alpha,25(OH)2D3
[4] = Antiproliferative activity against ER positive human MCF10CA1a cells after 3 days by [3H]thymidine uptake assay; type: functional
[5] = Antiproliferative activity against ER negative human MCF10DCIS.com cells after 3 days by [3H]thymidine uptake assay
[6] = Antiproliferative activity against ER positive human MCF10AT1 cells after 3 days by [3H]thymidine uptake assay relative to 1alpha,25(OH)2D3; type: functional
[7] = Antiproliferative activity against ER positive human MCF10CA1a cells after 3 days by [3H]thymidine uptake assay relative to 1alpha,25(OH)2D3; type: functional
Vitamin D3 receptor A = target: T2, Vitamin D3 receptor A (Danio rerio, UniProt Q9PTN2); experiment: Agonist activity at zebrafish gal4-VDR LBD expressed in human MCF7 cells by luciferase reporter gene based transactivation assay; type: cell-based
T2 sequence (Q9PTN2 whole entry): T1 sequence (whole entry)
Method in brief: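 MCF-7 cells (10^5/well) were grown overnight in phenol red-free DMEM with 10% charcoal-treated FBS and 0.6 μg/ml insulin. They were transfected with jetPEI using Gal4DBD-zVDR(156–453) (25 ng), ptk-LUC reporter (250 ng) and β-galactosidase control (50 ng). After 10 h, ligand at 0.1–100 nM or DMSO solvent was added. After 24 h, luciferase was read, normalized to β-gal, in triplicate.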

[8] = Antiproliferative activity against ER positive human MCF10AT1 cells after 3 days by [3H]thymidine uptake assay; type: functional

Row | Compound | fold change (FC) [1] | fold change (FC) [2] | fold change (FC) [3] | IC50 [4] | IC50 [5] | fold change (FC) [6] | fold change (FC) [7] | EC50 (Vitamin D3 receptor A) | IC50 [8]
1 | CC(C)(O)CCC[C@H](CC#CC(O)(C(F)(F)F)C(F)(F)F)[C@H]1CC[C@H]2/C(=C/C=C3C[C@H](O)C[C@@H](O)C3)CCC[C@]12C | 5 | 22 |  |  |  |  |  |  | 
2 | [2H]C([2H])([2H])C(O)(CCC[C@H](CC#CC(O)(C(F)(F)F)C(F)(F)F)[C@H]1CC[C@H]2/C(=C/C=C3C[C@H](O)C[C@@H](O)C3)CCC[C@]12C)C([2H])([2H])[2H] |  |  | 10 | 0.15 nM | 0.36 nM | 10 | 10 | 0.25 nM | 0.51 nM
3 | CC(C)(O)CCC[C@@H](CC#CC(O)(C(F)(F)F)C(F)(F)F)[C@H]1CC[C@H]2/C(=C/C=C3C[C@H](O)C[C@@H](O)C3)CCC[C@]12C | 8 | 36 |  |  |  |  |  |  | 
4 | [2H]C([2H])([2H])C(O)(CCC[C@@H](CC#CC(O)(C(F)(F)F)C(F)(F)F)[C@H]1CC[C@H]2/C(=C/C=C3C[C@H](O)C[C@@H](O)C3)CCC[C@]12C)C([2H])([2H])[2H] |  |  | 10 | 0.09 nM | 0.23 nM | 10 | 10 | 0.15 nM | 0.23 nM
5 | C=C1/C(=C\C=C2/CCC[C@]3(C)[C@@H](C(CCCC(C)(C)O)CCCC(C)(C)O)CC[C@@H]23)C[C@H](O)C[C@H]1O |  |  |  |  |  |  |  | 1.2 nM | 
